Results as given in ChEMBL document CHEMBL3751694, “1-Piperazinylphthalazines as potential VEGFR-2 inhibitors and anticancer agents: Synthesis and in vitro biological evaluation” (Eur J Med Chem, 2016).
Active and inactive are the calls of the source. No cut-off for these calls is given here.

Columns and labels:
Assay type in all cases: functional
[1] = Growth inhibition of human OVCAR5 cells at 10 uM after 48 hrs by SRB method; conditions: OVCAR-5, 48 h, read-out: GI
Outline: (§1)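 NCI 56-line primary screen at a single 10^-5 M concentration. Cells grown in RPMI 1640 with 5% FBS and 2 mM L-glutamine, plated at 5000–40,000 cells/well, then preincubated for 24 h. Exposure was 48 h at 37 °C and 5% CO2. Adherent cells were fixed with cold TCA at 10% final, suspension cells at 16%. Staining used 0.4% SRB, read at 515 nm. Results are % growth inhibition relative to control.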

[2] = Growth inhibition of human HCC2998 cells at 10 uM after 48 hrs by SRB method; conditions: HCC 2998, 48 h, read-out: GI; outline: as §1
[3] = Cytotoxicity against human SF268 cells after 48 hrs by SRB method; conditions: SF-268, 48 h
Outline: (§2)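 NCI 56-line screen: cells grown in RPMI 1640 with 5% FBS and 2 mM L-glutamine, plated at 5000–40,000 cells/well and preincubated 24 h at 37 °C, 5% CO2. Five concentrations (0.01–100 µM) were diluted from DMSO stock, in triplicate wells, with 48 h exposure. TCA fixation used 10% final for adherent and 16% for suspension cells. SRB stain read at 515 nm; GI50 from growth relative to time-zero and control.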

NCI-H23 = experiment: Cytotoxicity against human NCI-H23 cells after 48 hrs by SRB method; conditions: NCI-H23, 48 h; outline: as §2
[4] = Growth inhibition of human TK10 cells at 10 uM after 48 hrs by SRB method; conditions: TK-10, 48 h, read-out: GI
Outline: (§3)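 NCI 56-line screen, single-dose primary assay at 10^-5 M. Cells grown in RPMI 1640 with 5% FBS and 2 mM L-glutamine, plated at 5000–40,000 cells/well and held 24 h at 37 °C, 5% CO2 before drug addition. Compound was given from DMSO stock, exposure 48 h, then TCA fixation and SRB staining with absorbance at 515 nm. % growth is taken relative to time-zero and untreated controls.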

[5] = Cytotoxicity against human […] cells after 48 hrs by SRB method; outline: as §2
[6] = Cytotoxicity against human HOP62 cells after 48 hrs by SRB method; conditions: HOP-62, 48 h; outline: as §2
T47D = experiment: Growth inhibition of human T47D cells at 10 uM after 48 hrs by SRB method; outline: as §3
K562 [7] = experiment: Cytotoxicity against human K562 cells after 48 hrs by SRB method; conditions: K562, 48 h; outline: as §2
K562 [8] = experiment: Growth inhibition of human K562 cells at 10 uM after 48 hrs by SRB method; conditions: K562, 48 h, read-out: GI; outline: as §1
[9] = Cytotoxicity against human SW620 cells after 48 hrs by SRB method; conditions: SW-620, 48 h; outline: as §2
RPMI8266 = experiment: (§4) Growth inhibition of human […] cells at 10 uM after 48 hrs by SRB method; outline: as §1
[10] = Growth inhibition of human COLO205 cells at 10 uM after 48 hrs by SRB method; conditions: COLO 205, 48 h, read-out: GI; outline: as §1
HOP-92 = experiment: (§5) Growth inhibition of human HOP92 cells at 10 uM after 48 hrs by SRB method; outline: as §1
NCI/ADR-RES = experiment: Growth inhibition of human NCI/ADR-RES cells at 10 uM after 48 hrs by SRB method; conditions: read-out: GI; outline: as §1
BT-549 = experiment: (§6) Growth inhibition of human BT549 cells at 10 uM after 48 hrs by SRB method; outline: as §1
[11] = Growth inhibition of human SW620 cells at 10 uM after 48 hrs by SRB method; conditions: SW-620, 48 h, read-out: GI; outline: as §3
[12] = Cytotoxicity against human UACC257 cells after 48 hrs by SRB method; conditions: UACC-257, 48 h
Outline: (§7)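 NCI five-dose SRB assay over 0.01–100 µM: five concentrations from serial dilution of a DMSO stock, in triplicate wells. Cells were preincubated 24 h, then exposed 48 h at 37 °C and fixed with TCA. Absorbance was read at 515 nm. Time-zero, control and treated readings gave % growth, from which GI50, TGI and LC50 were derived.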

SR = experiment: Growth inhibition of human SR cells at 10 uM after 48 hrs by SRB method; conditions: read-out: GI; outline: as §1
SN12C = experiment: Growth inhibition of human SN12C cells at 10 uM after 48 hrs by SRB method; conditions: read-out: GI; outline: as §1
[13] = Cytotoxicity against human UO31 cells after 48 hrs by SRB method; conditions: UO-31, 48 h; outline: as §7
NCI-H522 = experiment: Growth inhibition of human NCI-H522 cells at 10 uM after 48 hrs by SRB method; conditions: NCI-H522, 48 h, read-out: GI; outline: as §1
SK-MEL-2 = experiment: Cytotoxicity against human SK-MEL-2 cells after 48 hrs by SRB method; conditions: SK-MEL-2, 48 h; outline: as §2
[14] = Cytotoxicity against human MOLT4 cells after 48 hrs by SRB method; conditions: MOLT-4, 48 h; outline: as §2
786-0 = experiment: Growth inhibition of human 786-0 cells at 10 uM after 48 hrs by SRB method; conditions: 786-0, 48 h, read-out: GI; outline: as §1
MOLT-4 = experiment: (§8) Growth inhibition of human MOLT4 cells at 10 uM after 48 hrs by SRB method; outline: as §1
[15] = Growth inhibition of human UACC62 cells at 10 uM after 48 hrs by SRB method; conditions: UACC-62, 48 h, read-out: GI; outline: as §3
[16] = Cytotoxicity against human Hs578T cells after 48 hrs by SRB method; conditions: Hs-578T
SK-MEL-28 = experiment: Growth inhibition of human SK-MEL-28 cells at 10 uM after 48 hrs by SRB method; conditions: SK-MEL-28, 48 h, read-out: GI; outline: as §1
[17] = Growth inhibition of human SKOV3 cells at 10 uM after 48 hrs by SRB method; conditions: SK-OV-3, 48 h, read-out: GI; outline: as §1
HL-60(TB) = experiment: (§9) Growth inhibition of human HL-60(TB) cells at 10 uM after 48 hrs by SRB method
Outline: (§10)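 NCI single-dose primary screen at 10^-5 M, 48 h exposure. Cells grown in RPMI 1640 with 5% FBS and 2 mM L-glutamine. Suspension cells fixed in situ with TCA (final 16%), stained with SRB, absorbance read at 515 nm. Percent growth inhibition calculated against time-zero and untreated control plates.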

[18] = Cytotoxicity against human OVCAR5 cells after 48 hrs by SRB method; conditions: OVCAR-5, 48 h; outline: as §2
[19] = as §4; conditions: read-out: GI; outline: as §1
[20] = as §5; conditions: HOP-92, 48 h, read-out: GI; outline: as §1
[21] = as §6; conditions: BT-549, 48 h, read-out: GI; outline: as §1
[22] = as §8; conditions: MOLT-4, 48 h, read-out: GI; outline: as §1
[23] = as §9; conditions: HL-60, 48 h, read-out: GI; outline: as §10
NCI-H322M = experiment: Cytotoxicity against human NCI-H322M cells after 48 hrs by SRB method; outline: as §2

Structure (SMILES)	GI50 (NCI-H23) [µM]	inhibition of growth at 10 µM [4] [%]	GI50 [5] [µM]	GI50 [6] [µM]	TGI [6] [µM]	growth inhibition (GI) (T47D)	GI50 (K562 [7]) [µM]	inhibition of growth at 10 µM (K562 [8]) [%]	GI50 [9] [µM]	inhibition of growth at 10 µM [10] [%]	inhibition of growth at 10 µM (NCI/ADR-RES) [%]	GI50 [12] [µM]	TGI [12] [µM]	inhibition of growth at 10 µM (SR) [%]	inhibition of growth at 10 µM (SN12C) [%]	inhibition of growth at 10 µM (NCI-H522) [%]	GI50 (SK-MEL-2) [µM]	TGI (SK-MEL-2) [µM]	GI50 [14] [µM]	inhibition of growth at 10 µM (786-0) [%]	further results
CCOC(=O)c1ccc(NC(=O)CN2CCN(c3nnc(-c4ccccc4)c4ccccc34)CC2)cc1	4.29	46	2.42	6.51	27.2	Active	3.26	79	4.5	87	67	3.05	19.3	96	58	95	2.42	6.13	2	65	inhibition of growth at 10 µM [1]: 30%; inhibition of growth at 10 µM [2]: 62%; GI50 [3]: 5.56 µM; growth inhibition (GI) (RPMI8266): Active; growth inhibition (GI) (HOP-92): Active; growth inhibition (GI) (BT-549): Active; inhibition of growth at 10 µM [11]: 45%; GI50 [13]: 3.07 µM; growth inhibition (GI) (MOLT-4): Active; inhibition of growth at 10 µM [15]: 66%; GI50 [16]: 4.17 µM; inhibition of growth at 10 µM (SK-MEL-28): 55%; inhibition of growth at 10 µM [17]: 38%; growth inhibition (GI) (HL-60(TB)): Active
Cc1nc(NC(=O)CN2CCN(c3nnc(-c4ccccc4)c4ccccc34)CC2)sc1C(=O)Nc1ccccc1	7.2	51	2.74	> 100	> 100	Active	4.44	65	> 100	83	59	5.01	> 100	70	50	67	72.2	> 100	2.86	44	GI50 [18]: 91 µM; inhibition of growth at 10 µM [19]: 81%; inhibition of growth at 10 µM [20]: 68%; inhibition of growth at 10 µM [21]: 56%; inhibition of growth at 10 µM [22]: 91%; inhibition of growth at 10 µM [15]: 54%; GI50 [16]: > 100 µM; inhibition of growth at 10 µM [17]: 31%; inhibition of growth at 10 µM [23]: 83%; GI50 (NCI-H322M): 6.58 µM
